According to PMC10373460 (ACS Omega, 2023):
Entries after “also recorded” stand apart in the source; their conditions may differ.

Experiments:
[1] = target: α-glucosidase from S. cerevisiae E.C. 3.2.1.20 (Saccharomyces cerevisiae, UniProt P53341); experiment: Inhibition of α-glucosidase activity in vitro; type: biochemical; conditions: for inhibition at 10 µM: read-out: %inhibition (10 μM)
α-glucosidase = α-glucosidase (Saccharomyces cerevisiae, UniProt P53341); experiment: Enzyme kinetic study; type: biochemical; conditions: for inhibition mode: Lineweaver–Burk plots, Km increased, Vmax unaffected
α-glucosidase, sequence (P53341 whole entry): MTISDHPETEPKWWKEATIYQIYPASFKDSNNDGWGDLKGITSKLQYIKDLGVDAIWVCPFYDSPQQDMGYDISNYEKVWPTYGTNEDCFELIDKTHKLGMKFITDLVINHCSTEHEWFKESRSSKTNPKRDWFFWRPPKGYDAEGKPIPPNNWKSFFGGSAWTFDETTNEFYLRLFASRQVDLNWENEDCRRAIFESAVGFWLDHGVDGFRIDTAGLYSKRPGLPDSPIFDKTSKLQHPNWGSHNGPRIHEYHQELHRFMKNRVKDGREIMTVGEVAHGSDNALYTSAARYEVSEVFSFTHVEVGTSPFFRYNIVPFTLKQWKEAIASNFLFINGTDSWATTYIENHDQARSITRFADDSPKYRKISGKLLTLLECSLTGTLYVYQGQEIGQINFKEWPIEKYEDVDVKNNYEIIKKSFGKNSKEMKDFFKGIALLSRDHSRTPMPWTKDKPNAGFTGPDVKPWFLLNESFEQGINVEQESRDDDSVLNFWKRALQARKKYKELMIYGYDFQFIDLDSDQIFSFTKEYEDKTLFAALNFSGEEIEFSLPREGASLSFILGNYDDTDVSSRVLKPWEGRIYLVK
Procedure, shortened: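 S. cerevisiae α-glucosidase solution (0.1 U/mL) and pNPG substrate solution (1 mM) prepared in […] pH 6.9 phosphate buffer. Enzyme preincubated with test compound (DMSO stock) for 10 min at 37 °C, then substrate added for 20 min at 37 °C. Stopped with 1 M Na2CO3, read at 405 nm. Lineweaver–Burk plots at several inhibitor concentrations; Ki from secondary replot of slope versus concentration.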

α-glucosidase from S. cerevisiae E.C. 3.2.1.20, sequence (P53341 whole entry): as above

| Compound | IC50 [1] [µM] | further results |
| --- | --- | --- |
| O=c1cc(O)c2ccccc2o1 [4-hydroxycoumarin] | > 200 |  |
| O=c1oc2ccccc2c(O)c1C(c1ccccc1)c1c(O)c2ccccc2oc1=O [Compound 1, 3,3′-(Phenylmethylene)bis(4-hydroxy-2H-chromen-2-one)] | 30.8 ± 1.25 |  |
| O=c1oc2ccccc2c(O)c1C(c1ccccc1Cl)c1c(O)c2ccccc2oc1=O [Compound 2, 3,3′-((2-Chlorophenyl)methylene)bis(4-hydroxy-2H-chromen-2-one)] | 8.12 ± 0.59 |  |
| O=c1oc2ccccc2c(O)c1C(c1cccc(Cl)c1)c1c(O)c2ccccc2oc1=O [Compound 3, 3,3′-((3-Chlorophenyl)methylene)bis(4-hydroxy-2H-chromen-2-one)] | 6.06 ± 0.06 |  |
| O=c1oc2ccccc2c(O)c1C(c1ccc(Cl)cc1)c1c(O)c2ccccc2oc1=O [Compound 4, 3,3′-((4-Chlorophenyl)methylene)bis(4-hydroxy-2H-chromen-2-one)] | 3.19 ± 0.41 |  |
| O=c1oc2ccccc2c(O)c1C(c1ccc(F)cc1)c1c(O)c2ccccc2oc1=O [Compound 5, 3,3′-((4-Fluorophenyl)methylene)bis(4-hydroxy-2H-chromen-2-one)] | 12.31 ± 0.08 |  |
| O=c1oc2ccccc2c(O)c1C(c1ccc(Br)cc1)c1c(O)c2ccccc2oc1=O [Compound 6, 3,3′-((4-Bromophenyl)methylene)bis(4-hydroxy-2H-chromen-2-one)] | 2.95 ± 0.05 |  |
| O=c1oc2ccccc2c(O)c1C(c1ccc(Cl)cc1Cl)c1c(O)c2ccccc2oc1=O [Compound 7, 3,3′-((2,4-Dichlorophenyl)methylene)bis(4-hydroxy-2H-chromen-2-one)] | 3.15 ± 0.31 |  |
| O=c1oc2ccccc2c(O)c1C(c1ccc(Cl)c(Cl)c1)c1c(O)c2ccccc2oc1=O [Compound 8, 3,3′-((3,4-Dichlorophenyl)methylene)bis(4-hydroxy-2H-chromen-2-one)] | 1.9 ± 0.14 |  |
| O=c1oc2ccccc2c(O)c1C(c1cccc([N+](=O)[O-])c1)c1c(O)c2ccccc2oc1=O [Compound 9, 3,3′-((3-Nitrophenyl)methylene)bis(4-hydroxy-2H-chromen-2-one)] | 14.8 ± 0.32 |  |
| O=c1oc2ccccc2c(O)c1C(c1ccc(Br)c([N+](=O)[O-])c1)c1c(O)c2ccccc2oc1=O [Compound 10, 3,3′-((4-Bromo-3-nitrophenyl)methylene)bis(4-hydroxy-2H-chromen-2-one)] | 3.41 ± 0.17 |  |
| O=c1oc2ccccc2c(O)c1C(c1ccc(F)c(Br)c1)c1c(O)c2ccccc2oc1=O [Compound 11, 3,3′-((3-Bromo-4-fluorophenyl)methylene)bis(4-hydroxy-2H-chromen-2-one)] | 2.89 ± 0.25 |  |
| O=c1oc2ccccc2c(O)c1C(c1ccc(O)c(Br)c1)c1c(O)c2ccccc2oc1=O [Compound 12, 3,3′-((3-Bromo-4-hydroxyphenyl)methylene)bis(4-hydroxy-2H-chromen-2-one)] | 4.15 ± 0.06 |  |
| COc1ccc(C(c2c(O)c3ccccc3oc2=O)c2c(O)c3ccccc3oc2=O)cc1Br [Compound 13, 3,3′-((3-Bromo-4-methoxyphenyl)methylene)bis(4-hydroxy-2H-chromen-2-one)] | 3.8 ± 0.05 |  |
| O=c1oc2ccccc2c(O)c1C(c1cc(Br)c(O)c(Br)c1)c1c(O)c2ccccc2oc1=O [Compound 14, 3,3′-((3,5-Dibromo-4-hydroxyphenyl)methylene)bis(4-hydroxy-2H-chromen-2-one)] | 2.38 ± 0.24 |  |
| COc1cc(C(c2c(O)c3ccccc3oc2=O)c2c(O)c3ccccc3oc2=O)ccc1O [Compound 15, 3,3′-((4-Hydroxy-3-methoxyphenyl)methylene)bis(4-hydroxy-2H-chromen-2-one)] | 15.2 ± 0.45 |  |
| COc1cc(C(c2c(O)c3ccccc3oc2=O)c2c(O)c3ccccc3oc2=O)cc(Br)c1O [Compound 16, 3,3′-((3-Bromo-4-hydroxy-5-methoxyphenyl)methylene)bis(4-hydroxy-2H-chromen-2-one)] | 5.1 ± 0.18 |  |
| COc1c(Br)cc(C(c2c(O)c3ccccc3oc2=O)c2c(O)c3ccccc3oc2=O)cc1Br [Compound 17, 3,3′-((3,5-Dibromo-4-methoxyphenyl)methylene)bis(4-hydroxy-2H-chromen-2-one)] |  | Ki (α-glucosidase): 4.81 µM; inhibition at 10 µM [1]: 99.77 ± 0.49% |
| CCCCOc1c(Br)cc(C(c2c(O)c3ccccc3oc2=O)c2c(O)c3ccccc3oc2=O)cc1Br [Compound 18, 3,3′-((3,5-Dibromo-4-butoxyphenyl)methylene)bis(4-hydroxy-2H-chromen-2-one)] |  | Ki (α-glucosidase): 3.93 µM; inhibition mode (α-glucosidase): competitive inhibition; also recorded: competitive binding mode; inhibition at 10 µM [1]: 99.67 ± 0.42% |
| CCCCCCCCOc1c(Br)cc(C(c2c(O)c3ccccc3oc2=O)c2c(O)c3ccccc3oc2=O)cc1Br [Compound 19, 3,3′-((3,5-Dibromo-4-(octyloxy)phenyl)methylene)bis(4-hydroxy-2H-chromen-2-one)] |  | Ki (α-glucosidase): 1.8 µM; inhibition mode (α-glucosidase): competitive inhibition; inhibition at 10 µM [1]: 98.95 ± 0.26% |
